Experimental findings from ChEMBL document CHEMBL1152300, “Ligand specificity of constitutive androstane receptor as probed by induced-fit docking and mutagenesis” (J Med Chem, 2008) are described below.

The target in data set [1] is T1, Nuclear receptor subfamily 1 group I member 3 (Mus musculus, UniProt O35627, L353A). In words: Enhancement of nuclear co-repressor receptor binding to mouse CAR L353A mutant […] at 10 uM by yeast two-hybrid assay. Type of data set: cell-based. In short, it runs like this: (§1)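 Yeast two-hybrid: yeast expressing wild-type or mutant mouse CAR LBD plus SRC-1 or NCoR, selected on SD medium lacking Leu and Trp. Pooled colonies treated with DMSO or test chemical for 3.5 h. β-Galactosidase normalized to cell density. SRC-1 reference: wild-type + DMSO = 100. NCoR reference: 10 µM androstenol = 100. Mean ± SD, two independent determinations, each in triplicate.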
T1 sequence (O35627 whole entry L353A, the tested form may be a part): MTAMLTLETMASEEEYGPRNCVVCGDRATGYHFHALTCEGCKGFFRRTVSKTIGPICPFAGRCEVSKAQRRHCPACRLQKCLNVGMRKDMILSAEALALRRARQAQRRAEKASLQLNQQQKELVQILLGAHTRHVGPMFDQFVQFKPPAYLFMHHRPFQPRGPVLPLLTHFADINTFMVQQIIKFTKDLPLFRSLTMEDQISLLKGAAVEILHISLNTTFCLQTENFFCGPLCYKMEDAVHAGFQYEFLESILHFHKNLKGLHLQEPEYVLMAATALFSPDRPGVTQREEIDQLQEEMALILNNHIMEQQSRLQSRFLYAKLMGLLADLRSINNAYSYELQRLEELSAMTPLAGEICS

Data set [2] concerns the target T2, Nuclear receptor subfamily 1 group I member 3 (Mus musculus, UniProt O35627, F171L). In words: Activation of mouse CAR F171L mutant expressed in HEK293 cells at 10 uM by mammalian one-hybrid assay. As to conditions: read-out: Activity. The data set is classed as cell-based. In short, it runs like this:
(§2)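 GAL4-DBD fused to mouse CAR LBD (residues 118-358), wild-type or point mutant, cotransfected with UASx4-tk-luc reporter and pCMVβ into HEK293 cells. Cells were exposed to final 1 µM, 2 µM or 10 µM test chemical, or 0.1% v/v DMSO, for 24 h after transfection. Luciferase was normalized to β-galactosidase and set against empty GAL4 vector (=1.0). Mean ± standard deviation, three independent experiments.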

For data set [3], the target named is Nuclear receptor subfamily 1 group I member 3 (Mus musculus, UniProt O35627, L212A). In words: Effect on nuclear co-repressor receptor binding to mouse CAR L212A mutant […] at 10 uM by yeast two-hybrid assay. Type of data set: cell-based. The following applies: read-out: Activity. The method in brief:
as §1

Data set [4] concerns the target T1, Nuclear receptor subfamily 1 group I member 3. The data set can be described thus: Decrease in steroid receptor coactivator 1 binding to mouse CAR L353A mutant […] at 1 uM by yeast two-hybrid assay. As to conditions: read-out: Activity. Type of data set: cell-based. The method in brief:
(§3)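 Yeast expressing wild-type or mutant mouse CAR LBD plus SRC-1, selected on SD plates lacking leucine and tryptophan. Pooled colonies treated with DMSO or compound for 3.5 h. β-Galactosidase activity normalized to cell density. Reference is wild-type CAR + SRC-1 with DMSO (=100). Mean ± SD of two independent determinations, each in triplicate.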

Data set [5] concerns the target T3, Nuclear receptor subfamily 1 group I member 3 (Mus musculus, UniProt O35627, T350A). In words: Decrease in steroid receptor coactivator 1 binding to mouse CAR T350A mutant […] at 1 uM by yeast two-hybrid assay. The data set is classed as cell-based. As to conditions: read-out: Activity. The method in brief:
as §3

The target in data set [6] is T1, Nuclear receptor subfamily 1 group I member 3. In words: Effect on nuclear co-repressor receptor binding to mouse CAR L353A mutant […] at 1 uM by yeast two-hybrid assay. The data set is classed as cell-based. As to conditions: read-out: Activity. In short, it runs like this:
(§4)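 Yeast expressing wild-type or mutant mouse CAR LBD plus NCoR, selected on SD plates lacking leucine and tryptophan. Pooled colonies treated with DMSO or compound for 3.5 h. β-Galactosidase activity normalized to cell density. Reference is 10 µM androstenol (=100). Mean ± SD of two independent determinations, each in triplicate.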

Data set [7] deals with T4, Nuclear receptor subfamily 1 group I member 3 (Mus musculus, UniProt O35627, I252L). The data set can be described thus: Effect on nuclear co-repressor receptor binding to mouse CAR I252L mutant […] at 1 uM by yeast two-hybrid assay. The data set is classed as cell-based. As to conditions: read-out: Activity. In short, it runs like this: as §4
T4 sequence (O35627 whole entry I252L): as the sequence (O35627 whole entry L353A, the tested form may be a part) above, with I252L, A353L counted along it
For data set [8], the target named is T5, Nuclear receptor subfamily 1 group I member 3 (Mus musculus, UniProt O35627, N175A). The data set can be described thus: Effect on nuclear co-repressor receptor binding to mouse CAR N175A mutant […] at 1 uM by yeast two-hybrid assay. Type of data set: cell-based. The following applies: read-out: Activity. The method in brief:
as §4

Data set [9] deals with Nuclear receptor subfamily 1 group I member 3 (Mus musculus, UniProt O35627, L253F). The data set can be described thus: Effect on steroid receptor coactivator 1 binding to mouse CAR L253F mutant […] at 1 uM by yeast two-hybrid assay. Type of data set: cell-based. As to conditions: read-out: Activity. The method in brief: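 Yeast two-hybrid assay. Yeast co-expressing wild-type or mutant mouse CAR LBD and the SRC-1 partner were selected on SD plates lacking leucine and tryptophan. Random colonies were pooled and amplified, then treated with DMSO or test chemical for 3.5 h. β-galactosidase activity was normalized to cell density and set relative to wild-type mCAR + SRC-1 with DMSO (=100). Mean ± standard deviation of two determinations, each in triplicate.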
Chain of Nuclear receptor subfamily 1 group I member 3 (Mus musculus, UniProt O35627, L253F) (O35627 whole entry L253F, the tested form may be a part): as the sequence (O35627 whole entry L353A, the tested form may be a part) above, with L253F, A353L counted along it

The target of data set [10] is Nuclear receptor subfamily 1 group I member 3 (Mus musculus, UniProt O35627, H213A). In words: Effect on nuclear co-repressor receptor binding to mouse CAR H213A mutant […] at 1 uM by yeast two-hybrid assay. Type of data set: cell-based. The following applies: read-out: Activity. The method in brief:
as §4

Data set [11] deals with T2, Nuclear receptor subfamily 1 group I member 3. In words: Effect on steroid receptor co-activator 1 binding to mouse CAR F171L mutant […] at 1 uM by yeast two-hybrid assay. The following applies: read-out: Activity. The data set is classed as cell-based. In short, it runs like this:
as §3

In data set [12] the target is T4, Nuclear receptor subfamily 1 group I member 3. In words: Activation of mouse CAR I252L mutant expressed in HEK293 cells at 1 uM by mammalian one-hybrid assay. The data set is classed as cell-based. The following applies: hek293, 1 µM. In short, it runs like this:
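GAL4 DBD fused to mouse CAR LBD (residues 118-358), wild type or point mutant, cotransfected with UASx4-tk-luc reporter and pCMVβ into HEK293 cells. Cells cultured with DMSO (0.1% v/v) or compound (final 1, 2 or 10 µM). Lysed 24 h post-transfection. Luciferase normalized to β-galactosidase, expressed relative to empty GAL4 vector (=1.0). Mean ± SD, three independent experiments.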

For data set [13], the target named is T6, Nuclear receptor subfamily 1 group I member 3 (Mus musculus, UniProt O35627, F171A). The data set can be described thus: Effect on nuclear co-repressor receptor binding to mouse CAR F171A mutant […] at 1 uM by yeast two-hybrid assay. Type of data set: cell-based. In short, it runs like this:
as §4

In data set [14] the target is Nuclear receptor subfamily 1 group I member 3 (Mus musculus, UniProt O35627, Y336A). The following applies: HEK293, mouse, read-out: Activity.
Chain of Nuclear receptor subfamily 1 group I member 3 (Mus musculus, UniProt O35627, Y336A) (O35627 whole entry Y336A): as the sequence (O35627 whole entry L353A, the tested form may be a part) above, with Y336A, A353L counted along it
Data set [15] concerns the target T1, Nuclear receptor subfamily 1 group I member 3. The data set can be described thus: Effect on steroid receptor coactivator 1 binding to mouse CAR L353A mutant […] at 2 uM by yeast two-hybrid assay. The following applies: read-out: Activity. The data set is classed as cell-based. In short, it runs like this: as §1
Data set [16] addresses T5, Nuclear receptor subfamily 1 group I member 3. The data set can be described thus: Enhancement of steroid receptor co-activator 1 binding to mouse CAR N175A mutant […] at 2 uM by yeast two-hybrid assay. The data set is classed as cell-based. In short, it runs like this:
as §1

The target in data set [17] is T3, Nuclear receptor subfamily 1 group I member 3. In words: Decrease in steroid receptor coactivator 1 binding to mouse CAR T350A mutant […] at 2 uM by yeast two-hybrid assay. The data set is classed as cell-based. As to conditions: read-out: Activity. In short, it runs like this: as §1
For data set [18] the target is unchanged. In words: Decrease in mouse CAR T350A mutant activation expressed in HEK293 cells at 2 uM by mammalian one-hybrid assay. The following applies: read-out: Activity. The data set is classed as cell-based. In short, it runs like this: as §2
Data set [19] addresses T6, Nuclear receptor subfamily 1 group I member 3. The data set can be described thus: Effect on steroid receptor co-activator 1 binding to mouse CAR F171A mutant […] at 2 uM by yeast two-hybrid assay. Type of data set: cell-based. As to conditions: read-out: Activity. In short, it runs like this: as §1

T3 sequence (O35627 whole entry T350A): as the sequence (O35627 whole entry L353A, the tested form may be a part) above, with T350A, A353L counted along it
T6 sequence (O35627 whole entry F171A): as the sequence (O35627 whole entry L353A, the tested form may be a part) above, with F171A, A353L counted along it
T2 sequence (O35627 whole entry F171L, the tested form may be a part): as the sequence (O35627 whole entry L353A, the tested form may be a part) above, with F171L, A353L counted along it
T5 sequence (O35627 whole entry N175A): as the sequence (O35627 whole entry L353A, the tested form may be a part) above, with N175A, A353L counted along it
Chain of Nuclear receptor subfamily 1 group I member 3 (Mus musculus, UniProt O35627, L212A) (O35627 whole entry L212A): as the sequence (O35627 whole entry L353A, the tested form may be a part) above, with L212A, A353L counted along it
Chain of Nuclear receptor subfamily 1 group I member 3 (Mus musculus, UniProt O35627, H213A) (O35627 whole entry H213A): as the sequence (O35627 whole entry L353A, the tested form may be a part) above, with H213A, A353L counted along it

For `COc1ccc(C(=O)CCCc2ccccc2)cc1`, in data set [1], the Activity result is on record as “>= 50%”. Also, the activity at 10 µM in data set [2] and in data set [3] was under 50% in each case.
As to `Clc1cnc(Oc2ccc(Oc3ncc(Cl)cc3Cl)cc2)c(Cl)c1`, the inhibition at 1 µM in [4] and in [5] was at least 50% in each case. Besides, the activity at 1 µM in [6], in data set [7], in data set [8], in [9], in [10] and in data set [11] was under 50% in each case. Moreover, the Activity in data set [12] and in [13] was under 50% in each case.
`C[C@]12CC[C@@H](O)C[C@@H]1CC[C@@H]1[C@@H]2CC[C@]2(C)C=CC[C@@H]12` [ANDROSTENOL]: the inhibition at 10 µM in data set [14] was under 50%.
Take `Clc1ccccc1C(c1ccccc1)(c1ccccc1)n1ccnc1` [CLOTRIMAZOLE]: the activity at 2 µM in [15] and in [19] was under 50% throughout. In addition, the Activity result in [16] is on record as “>= 50%”. Also, the inhibition at 2 µM in data set [17] is at least 50%; in [18], under 50%.
